High-throughput results deposited in PubChem BioAssay by Broad Institute.
FGF22 binding: binders of human FGF22 protein, primary screen, FGF22 synaptogenesis inhibitor project, biophysical, thermal shift, single point | recombinant FGF22 thermal shift, SYPRO orange fluorescence; percent of sucrose octasulfate shift, DMSO zero | activity (Tm shift, normalised), % at 9.99 µM | hit rate 1.5% among 340,000 | Fibroblast growth factor 22 (Homo sapiens), Q9HCT0;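 active means mean Tm shift, scaled 0 neutral to 100 positive control, at about 1.3% or above, every replicate too, limit read from the data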
HIV Env fusion: inhibitors of HIV-1 Env-driven cell-cell fusion, primary screen, HeLa-JRFL effector, CEM21 target cells, luciferase. inhibition, % at 12.3 µM. hit rate 1.1% among 360,000;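 active means mean replicate inhibition score of at least 50 and every replicate individually at or above 50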;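 further: 0% = plate neutral controls and 100% = maraviroc near 300 nM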
S100A4 MyoIIA: inhibitors of S100A4-myosin IIA peptide binding, primary screen, biochemical, fluorescence polarization, TAMRA-MyoIIA peptide | Protein S100-A4 (Homo sapiens), P26447 | hit rate 0.14% among 360,000 | inhibition, % at 10.7 µM;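 active means mean inhibition of at least 70% across replicates, with every replicate also reaching that level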
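assay system = human S100A4 monomer with TAMRA-labelled myosin IIA peptide | also added = labelled myosin peptide probe, 5 nM | incubation = 5 min between mix addition and reading | control set = DMSO and TFP controls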
E-sel inducer: E-selectin induction in HUVECs, primary screen, imaging, HUVEC, immunofluorescence imaging, single point. P16581. normalized: neutral wells 0, TNF-alpha wells 100. activation, % at 7.58 µM. hit rate 0.37% among 260,000;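 active means mean E-selectin-positive cell signal at least 10% of the positive control, reached in at least 60% of replicates, without over 20% cell loss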
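Read-out basis: % PE-positive cells; Test system: HUVEC primary endothelial cells; Technique: immunofluorescence imaging; Dosing: single-point compound dose.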
F508del corr: F508del CFTR correction, initial screen, CFBE line, single point; hit rate 0.36% among 350,000; CFBE cells, YFP halide quenching; stimulated with forskolin plus potentiator P3; % fluorescence drop versus neutral controls; activity (quench increase), % at 7.58 µM;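 active means mean added fluorescence quench of at least 8% versus neutral control, with both replicates also reaching 8%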;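 further: cells transiently co-express mutant CFTR-F508del with the halide-sensitive YFP; corrector assay measuring rescue of mutant channel to the surface after 24 h compound exposure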
Active calls of the source: *; ? = inconclusive; / = no result given; + = active, no number; [ ] = another dose, or the depositor's remark. An excerpt weighted towards active compounds, which were near 2.7% of everything screened.

SMILES | FGF22 binding | HIV Env fusion | S100A4 MyoIIA | E-sel inducer | F508del corr
CC(=O)Oc1ccc(C(=O)Nc2cccc(-c3nnc(-c4ccco4)o3)c2)cc1 | 0 | 17 | 0 | 0 | 2
O=C(Nc1ccc(S(=O)(=O)N2CCCCC2)cc1)C1CC(=O)N(Cc2ccccc2)C1 (configuration not stated) | 0 | 1 | + | 0 | 1
CCOc1cc(/C=N/NC(=O)c2cccnc2)ccc1OCC(=O)N(C)C | 44* | 8 | 10 | / | -1
C[C@H]1CN([C@@H](C)CO)C(=O)c2cc(NC(=O)CCCCCC(=O)Nc3ccccc3N)ccc2O[C@H]1CN(C)C(=O)Nc1ccc(F)cc1 | 0 | / | 1 | 44* | -2
Cn1c(=O)c2sccc2n2c(CCCC(=O)N3CCN(c4ccccn4)CC3)nnc12 | 0 | -1 | 111* | / | 2
O=C(Cc1ccc([N+](=O)[O-])cc1)NCc1ccccn1 | 43* | 7 | -3 | 0 | 2
CNS(=O)(=O)c1cccc(C(=O)OCC(=O)N2CCCC2)c1 | 0 | -8 | 1 | 0 | -2
CCc1ccc2c(c1)C(=O)c1ccccc1C2=O | 43* | -56 | 3 | / | 4
Cc1cc(N2CCN(Cc3ccccc3)CC2)n2nc(C)c(-c3ccccc3)c2n1 | / | 63* | / | / | /
C[C@@H]1CCCCO[C@@H](CN(C)Cc2ccccc2)[C@@H](C)CN([C@H](C)CO)C(=O)c2cc(NC(=O)Nc3ccc4c(c3)OCO4)ccc2O1 | -1 | -35[16.7 µM] | 3 | 0 | 0
NC(=O)c1sc2nc(-c3ccccc3)c3c(c2c1N)CCCC3 | 0 | 17 | 11 | 0 | 1
CN1/C(=C\C(=O)COC(=O)c2nccnc2N)C(C)(C)c2ccccc21 | 0 | 58* | -7 | 2 | 0
Cc1[nH]c(=O)[nH]c(=O)c1S(=O)(=O)NCC12CC3CC(CC(C3)C1)C2 | / | -25 | / | / | /
COc1ccc(CCNC(=O)c2cc3cccc(OC)c3oc2=O)cc1OC | 0 | 4 | -2 | / | /
COc1ccc(CN(C)C[C@@H]2OCCCC[C@@H](C)Oc3ccc(NC(=O)Nc4c(C)noc4C)cc3C(=O)N([C@H](C)CO)C[C@H]2C)cc1 | 1 | 0[16.7 µM] | 1 | 0 | 1
Cc1cc(=O)n(C)c2ccccc12 | 43* | 13 | 1 | 5 | 1
O=c1cc(CSc2ccccc2)nc(-c2ccncc2)[nH]1 | 0 | 4 | 0 | / | -3
CCC(=O)N1CCC1(C)C(=O)Nc1cccc(OC)c1OC (configuration not stated) | 0 | 58* | -2 | 0 | -2
C[C@@H]1CCCCO[C@@H](CN(C)C(=O)CCC(F)(F)F)[C@H](C)CN([C@H](C)CO)C(=O)c2cc(NS(=O)(=O)c3cccs3)ccc2O1 | 0 | -9[16.7 µM] | / | 0 | 1
COC(=O)C1=C(C)N(Cc2ccc(C(F)(F)F)cc2)C(=NCc2ccccc2)NC1c1cccc(F)c1 (configuration not stated) | 44* | ? | 1 | 0 | 1
C=C(C)c1cccc(C(C)(C)NC(=O)Nc2ncccn2)c1 | / | -47 | / | / | /
Cc1noc(C)c1NC(=O)N(C)C[C@H]1Oc2ccc(NC(=O)NC3CCCCC3)cc2C(=O)N([C@@H](C)CO)C[C@@H]1C | 0 | / | -3 | 0 | -2
COC(=O)[C@@H](CC(C)C)NS(=O)(=O)N(Cc1ccccc1)[C@@H](CC(C)C)C(=O)OC | 0 | 55* | 1 | / | 0
C1=CCN(c2nc(N3CCOCC3)nc(N3CCCc4ccccc43)n2)CC1 | 44* | -4 | 0 | 1 | 1
CCOC(=O)N(C)C[C@@H]1OCc2cn(nn2)CCCC(=O)N([C@H](C)CO)C[C@H]1C | 0 | 57* | -4 | 0 | -1
C[C@@H]1CN([C@H](C)CO)C(=O)c2cccc(NS(=O)(=O)c3cn(C)cn3)c2O[C@H]1CN(C)C(=O)Nc1ccc(F)cc1 | 0 | 73*[16.7 µM] | 2 | 410* | 5
